≈ marks a conversion by molar mass, not a printed value. Calls of active or inactive are those of the source. The calls are words filed in the database; no cut-off is given here.
Tests used:
Format in all cases: functional
[1] = test system: Mycobacterium tuberculosis; test: Antibacterial activity against Mycobacterium tuberculosis ATTC 27294 after 5 days by MABA assay; conditions: for MIC: 120 h
Summary of the method: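 Microplate Alamar blue assay in Middlebrook 7H9 broth. Compounds serially diluted on the plate to final concentrations of […]. Plates sealed and incubated at 37 °C for 5 days. A 1:1 mix of Alamar blue and 10% Tween 80 was then added and plates incubated 24 h. Blue scored as no growth, pink as growth. MIC is the lowest concentration preventing the blue-to-pink change.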

J774 [2] = test: Cytotoxicity against murine J774 cells assessed as cell viability at 1 ug/mL after 18 hrs by MTT assay; conditions: Mus musculus, J774, 18 h; read-out: Activity
Summary of the method: (§1)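 J774 macrophages plated at 2.5 × 10⁶ cells/mL and held 1 h at 37 °C under 5% CO₂. Non-adherent cells were washed off with RPMI 1640. Adherent cells were exposed in triplicate to compound at 0.1, 1.0, 10.0 or 100 µg/mL, with medium alone as live control and 3% Tween 20 as dead control. After 18 h, MTT was added for 4 h, formazan was dissolved in DMSO, and A540 was read.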

J774 [3] = test: Cytotoxicity against murine J774 cells assessed as cell viability at 10 ug/mL after 18 hrs by MTT assay; conditions: Mus musculus, J774, 18 h; read-out: Activity; summary of the method: as §1
J774 [4] = test: Cytotoxicity against murine J774 cells assessed as cell viability at 100 ug/mL after 18 hrs by MTT assay; conditions: Mus musculus, J774, 18 h; read-out: Activity; summary of the method: as §1
J774 [5] = test: Cytotoxicity against murine J774 cells assessed as cell viability at 0.1 ug/mL after 18 hrs by MTT assay; conditions: Mus musculus, J774, 18 h; read-out: Activity; summary of the method: as §1

| Compound | Activity [1] | MIC [1] | also measured |
| --- | --- | --- | --- |
| COc1ccc(OC)c(NC(=O)Cc2cccs2)c1 | inactive |  |  |
| O=C(Cc1cccs1)Nc1ccccc1[N+](=O)[O-] | inactive |  |  |
| CO[C@H]1/C=C/O[C@@]2(C)Oc3c(C)c(O)c4c(O)c(c(/C=N/N5CCN(C)CC5)c(O)c4c3C2=O)NC(=O)/C(C)=C\C=C\[C@H](C)[C@H](O)[C@@H](C)[C@@H](O)[C@@H](C)[C@H](OC(C)=O)[C@@H]1C [RIFAMPIN] |  | 1 µg/mL (≈ 1.22 µM) |  |
| COc1ccccc1NC(=O)Cc1cccs1 | inactive |  |  |
| O=C(Cc1cccs1)Nc1ccc(Cl)cc1 |  | 100 µg/mL (≈ 397 µM) |  |
| O=C(Cc1cccs1)Nc1ccc2c(c1)OCO2 | inactive |  |  |
| O=C(Cc1cccs1)Nc1ccc(Br)cc1 | inactive |  |  |
| O=C(Cc1cccs1)Nc1cccc(Cl)c1 |  | 50 µg/mL (≈ 199 µM) | viability at 1 µg/mL (J774 [2]): 100%; viability at 10 µg/mL (J774 [3]): 100%; viability at 100 µg/mL (J774 [4]): 100%; viability at 0.1 µg/mL (J774 [5]): 100% |
| O=C(Cc1cccs1)Nc1ccccc1C(F)(F)F | inactive |  |  |
| O=C(Cc1cccs1)Nc1ccc([N+](=O)[O-])cc1 |  | 50 µg/mL (≈ 191 µM) | viability at 1 µg/mL (J774 [2]): 100%; viability at 10 µg/mL (J774 [3]): 100%; viability at 100 µg/mL (J774 [4]): 85%; viability at 0.1 µg/mL (J774 [5]): 100% |
| COc1cccc(NC(=O)Cc2cccs2)c1 |  | 50 µg/mL (≈ 202 µM) | viability at 1 µg/mL (J774 [2]): 100%; viability at 10 µg/mL (J774 [3]): 100%; viability at 100 µg/mL (J774 [4]): 100%; viability at 0.1 µg/mL (J774 [5]): 100% |
| O=C(Cc1cccs1)Nc1ccc(F)cc1Cl | inactive |  |  |
| COc1ccc(NC(=O)Cc2cccs2)cc1 | inactive |  |  |
| O=C(Cc1cccs1)Nc1cccc(C(F)(F)F)c1 | inactive |  |  |
| Cc1cccc(C)c1NC(=O)Cc1cccs1 | inactive |  |  |
| O=C(Cc1cccs1)Nc1cccc([N+](=O)[O-])c1 | inactive |  |  |
| O=C(Cc1cccs1)Nc1c(Cl)cccc1Cl | inactive |  |  |
| NNC(=O)c1ccncc1 [ISONIAZID] |  | 0.2 µg/mL (≈ 1.46 µM) |  |
| Cc1ccccc1NC(=O)Cc1cccs1 |  | 100 µg/mL (≈ 432 µM) |  |
| O=C(Cc1cccs1)Nc1ccccc1 |  | 25 µg/mL (≈ 115 µM) | viability at 1 µg/mL (J774 [2]): 100%; viability at 10 µg/mL (J774 [3]): 100%; viability at 100 µg/mL (J774 [4]): 100%; viability at 0.1 µg/mL (J774 [5]): 100% |
| O=C(Cc1cccs1)Nc1ccc(Cl)cc1F |  | 100 µg/mL (≈ 371 µM) |  |
| O=C(Cc1cccs1)Nc1ccc(F)cc1 |  | 100 µg/mL (≈ 425 µM) |  |
